# Activity calls are given as the source filed them. The calls are words filed in the database; no cut-off is given here.
# Key:
# [1] = Selectivity ratio of Kd for recombinant human N-terminal TEV cleavage site-fused-His6-tagged MTAP expressed in Escherichia coli BL21-CodonPlus(DE3)-RIPL competent cells to Kd for recombinant Helicobacter pylori MTAN expressed in Escherichia coli BL21(DE3)
# Outline: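 Ratio of the human MTAP dissociation constant to the HpMTAN dissociation constant. Each constant came from xanthine oxidase-coupled 305 nm rates taken at 40 min after slow-onset equilibrium and fitted to the Morrison equation. The MTAP assay used 800 μM MTA and 3 nM enzyme in 100 mM K2PO4; the HpMTAN assay used 1 mM MTA and 0.6 nM enzyme in 100 mM HEPES pH 7.2 with 100 mM NaCl.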
# [2] = Binding affinity to recombinant Helicobacter pylori MTAN expressed in Escherichia coli BL21(DE3) assessed as reduction in MTA hydrolysis measured after 40 mins in presence of xanthine oxidase
# Outline: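 His-tagged HpMTAN was purified by Ni-NTA and freed of bound adenine by charcoal dialysis. Adenine was oxidized to 2,8-dihydroxyadenine and followed at 305 nm. Rates were read at 40 min, after slow-onset equilibrium, and fitted to the Morrison quadratic equation for Ki*.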
# [3] = target: T1, S-methyl-5'-thioadenosine phosphorylase (Homo sapiens, UniProt Q13126); assay: Binding affinity to recombinant human N-terminal TEV cleavage site-fused-His6-tagged MTAP expressed in Escherichia coli BL21-CodonPlus(DE3)-RIPL competent cells assessed as reduction in MTA hydrolysis measured after 40 mins in presence of xanthine oxidase
# T1 sequence (Q13126 whole entry): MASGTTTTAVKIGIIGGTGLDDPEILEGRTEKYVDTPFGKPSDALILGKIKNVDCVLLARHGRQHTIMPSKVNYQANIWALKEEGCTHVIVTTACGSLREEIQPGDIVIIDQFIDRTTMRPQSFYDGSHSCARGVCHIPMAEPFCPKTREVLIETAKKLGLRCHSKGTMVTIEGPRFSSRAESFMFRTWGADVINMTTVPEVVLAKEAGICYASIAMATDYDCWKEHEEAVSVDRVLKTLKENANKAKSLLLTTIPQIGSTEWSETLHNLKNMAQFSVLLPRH
# Outline: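 MTAP (His6-tagged, TEV site, 14 extra N-terminal residues) was Ni-NTA purified and charcoal-dialysed to remove adenine. Each 1 mL cuvette held 100 mM K2PO4, 1 mM DTT, 800 μM MTA, 3 nM MTAP, 1 unit xanthine oxidase and varying inhibitor. Xanthine oxidase coupling gave 2,8-dihydroxyadenine, read at 305 nm (ε 15.5 mM⁻¹ cm⁻¹). Rates were taken at 40 min after slow-onset equilibrium. Ki* came from a Morrison quadratic fit.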
# [4] = target: T2, S-methyl-5'-thioadenosine phosphorylase (Homo sapiens) (UniProt Q13126); assay: Binding affinity to recombinant human N-terminal TEV cleavage site-fused-His6-tagged MTAP expressed in Escherichia coli BL21-CodonPlus(DE3)-RIPL competent cells assessed as reduction in MTA hydrolysis at 5 uM measured after 40 mins in presence of xanthine oxidase
# T2 sequence (whole entry): T1 sequence (Q13126 whole entry)
# Helicobacter pylori = assay: Binding affinity to recombinant Helicobacter pylori MTAN expressed in Escherichia coli BL21(DE3) assessed as reduction in MTA hydrolysis at 5 uM measured after 40 mins in presence of xanthine oxidase
Compound,Kd [3],Activity [4],Activity (Helicobacter pylori),Selectivity ratio [1],Kd [2]
Cn1cc(CSC[C@H]2CN(Cc3c[nH]c4c(N)ncnc34)C[C@@H]2O)nn1,66000 pM,,,241,274 pM
O=c1[nH]ccc2c(CN3C[C@H](CO)[C@@H](O)C3)c[nH]c12,,inactive,inactive,,
CSC[C@H]1CN(Cc2c[nH]c3c(=O)[nH]ccc23)C[C@@H]1O,,inactive,inactive,,
CCCCn1cc(CSC[C@H]2CN(Cc3c[nH]c4c(N)ncnc34)C[C@@H]2O)nn1,37000 pM,,,99.2,373 pM
CSC[C@H]1CN(Cc2c[nH]c3c(N)nccc23)C[C@@H]1O,31900 pM,,,3.1,10300 pM
C=CCn1cc(CSC[C@H]2CN(Cc3c[nH]c4c(N)ncnc34)C[C@@H]2O)nn1,70000 pM,,,243,288 pM
CSC[C@H]1CN(Cc2[nH]nc3c(N)ncnc23)C[C@@H]1O,19000 pM,,,80.9,235 pM

# Continued by falling Kd [3], values first:
Kd [3],Activity [4],Activity (Helicobacter pylori),Compound,Selectivity ratio [1],Kd [2]
13000 pM,,,Nc1ncnc2c(CN3C[C@H](CSc4ncccn4)[C@@H](O)C3)c[nH]c12,224,58 pM
13000 pM,,,Nc1ncnc2c(CN3C[C@H](CSCc4cn(Cc5ccccc5)nn4)[C@@H](O)C3)c[nH]c12,178,73 pM
3000 pM,,,Cn1cc(CCCSC[C@H]2CN(Cc3c[nH]c4c(N)ncnc34)C[C@@H]2O)nn1,120,25 pM
2400 pM,,,C=CCn1cc(CCCSC[C@H]2CN(Cc3c[nH]c4c(N)ncnc34)C[C@@H]2O)nn1,92.3,26 pM
1400 pM,,,Nc1ncnc2c(CN3C[C@H](CSCCCc4cn(Cc5ccccc5)nn4)[C@@H](O)C3)c[nH]c12,38.9,36 pM
1300 pM,,,CCCCn1cc(CCCSC[C@H]2CN(Cc3c[nH]c4c(N)ncnc34)C[C@@H]2O)nn1,46.4,28 pM
940 pM,,,C#CCCCSC[C@H]1CN(Cc2c[nH]c3c(N)ncnc23)C[C@@H]1O,36.2,26 pM
630 pM,,,C#CCSC[C@H]1CN(Cc2c[nH]c3c(N)ncnc23)C[C@@H]1O,11.5,55 pM

# — ChEMBL document CHEMBL4340523, “Selective Inhibitors of Helicobacter pylori Methylthioadenosine Nucleosidase and Human Methylthioadenosine Phosphorylase” (J Med Chem, 2019)
